# This is a sample that favours compounds with a hit; in the whole collection about 2.3% have one here.
# TRPC6 activator = mouse TRPC6 channel activation. B-score at 10 µM. HEK293-TRPC6 membrane potential dye fluorescence; stronger effect = higher value. AID 2550. 310,000 compounds, 0.13% hits. Q61143;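 active means B-score of the integrated fluorescence ratio above library mean plus 3 SD, and starting fluorescence ratio within library mean plus 5 SD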;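 further: higher score means more depolarization so channel activation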
# TRPC4 act = TRPC4 (mouse) channel activation; Q9QUQ5; HEK293 TRPC4beta/mu-opioid, Fluo4 calcium fluorescence; stronger effect = higher value; B-score at 10 µM; 310,000 compounds, 0.49% hits; AID 2237;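 active means B-score above 5 SD of library B-scores, and initial fluorescence ratio not above library mean plus 5 SD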;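 further: positive B-score marks a calcium rise read as TRPC4 activation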
# Target sequence (Q9QUQ5 whole entry, looked up): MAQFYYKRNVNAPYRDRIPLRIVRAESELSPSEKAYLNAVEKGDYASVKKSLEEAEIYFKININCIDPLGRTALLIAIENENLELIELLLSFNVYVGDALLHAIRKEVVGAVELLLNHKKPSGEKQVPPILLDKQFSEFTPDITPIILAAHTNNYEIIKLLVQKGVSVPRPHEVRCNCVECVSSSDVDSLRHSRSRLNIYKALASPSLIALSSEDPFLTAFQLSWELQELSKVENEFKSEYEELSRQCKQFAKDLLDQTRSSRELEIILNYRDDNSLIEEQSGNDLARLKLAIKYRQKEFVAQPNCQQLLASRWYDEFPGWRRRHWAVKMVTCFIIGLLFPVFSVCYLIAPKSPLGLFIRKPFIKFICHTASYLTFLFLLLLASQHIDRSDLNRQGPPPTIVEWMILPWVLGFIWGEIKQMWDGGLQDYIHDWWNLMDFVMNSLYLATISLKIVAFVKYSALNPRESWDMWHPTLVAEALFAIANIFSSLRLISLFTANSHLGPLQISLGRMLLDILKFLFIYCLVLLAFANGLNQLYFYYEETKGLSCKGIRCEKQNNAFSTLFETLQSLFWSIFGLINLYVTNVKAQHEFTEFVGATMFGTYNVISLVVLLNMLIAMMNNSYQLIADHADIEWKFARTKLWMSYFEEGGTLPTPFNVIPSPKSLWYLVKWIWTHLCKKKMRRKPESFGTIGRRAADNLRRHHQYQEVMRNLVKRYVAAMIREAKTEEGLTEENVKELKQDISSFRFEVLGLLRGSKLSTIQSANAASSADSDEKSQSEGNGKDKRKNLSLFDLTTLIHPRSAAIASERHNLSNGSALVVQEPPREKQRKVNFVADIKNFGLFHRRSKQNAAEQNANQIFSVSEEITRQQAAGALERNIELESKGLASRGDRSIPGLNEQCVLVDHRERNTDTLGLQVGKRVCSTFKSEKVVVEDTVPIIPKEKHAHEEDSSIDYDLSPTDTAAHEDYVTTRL
#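 Material: TRPC4beta and mu-opioid receptor HEK293 stable cells | Incubation: 45 min room-temperature Fluo4 loading, 110 s read | Detection: Kinetic Fluo4 calcium fluorescence | Measure: Integrated baseline-normalised fluorescence ratio, converted to per-well B score | Benchmarks: Low control buffer alone, high control maximal DAMGO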
# TRPC6 inhibitor = blocks the mouse TRPC6 cation channel; Q61143; HEK293-TRPC6, membrane potential dye, ACh-evoked depolarization; stronger effect = lower value; B-score at 10 µM; 310,000 compounds, 1.1% hits;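 active means B-score under library mean minus 3 SD, initial fluorescence not abnormally high, positive integrated signal ratio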;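 further: B-score derived from integrated fluorescence ratio over the kinetic read; more negative B-score means stronger inhibition of depolarization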
# TRPC4 block = blocks the mouse TRPC4 cation channel; HEK293 TRPC4beta/mu-opioid, DAMGO-evoked Fluo4 calcium flux; stronger effect = lower value; B-score at 10 µM; 300,000 compounds, 0.39% hits; AID 2247; Q9QUQ5;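 active means B-score over 3 SD under the library average, no early fluorescence shift, positive overall ratio signal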
#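 material = TRPC4beta/mu-opioid receptor HEK293 cell line | probe or stimulus = sequential submaximal and maximal DAMGO stimulation | compound dosing = one concentration per compound | measured by = Fluo4 Ca2+ flux fluorescence | evaluation = integrated fluorescence ratio relative to baseline, converted to per-well B score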
# TRPC4 PAM = allosteric potentiators of mouse TRPC4 channel; Q9QUQ5; HEK293 TRPC4beta/mu-opioid, DAMGO EC20, Fluo-4 Ca2+ flux; stronger effect = higher value; B-score at 10 µM; 310,000 compounds, 0.42% hits; AID 2227;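 active means B-score of calcium response area above 5 SD of library B-scores, with initial fluorescence ratio within 5 SD of library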
# TRPC4 spec 2 = mouse TRPC4 off-target activity of TRPC6 inhibitors, second screen; shares compounds with TRPC6 inhibitor; AID 2776; inhibition, % at 10 µM; 920 compounds, 42% hits; HEK293 TRPC4/MOR, membrane potential dye fluorescence; channel activated by saturating DAMGO dose;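 active means compounds whose fluorescence signal differed from control wells by over 3 SD, either direction, in both duplicate plates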
# TRPC4 spec = tests whether TRPC6 inhibitors also affect mouse TRPC4 | shares compounds with TRPC6 inhibitor | HEK293 TRPC4/mu-opioid, membrane potential fluorescence | activity change, negative = inhibition, % at 10 µM | 920 compounds, 61% hits | AID 2777;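 active means rise or fall in signal beyond 3 SD of buffer-only wells in both replicate plates, either sign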;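 further: integrated kinetic ratio of fluorescence range over baseline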
# HEK293 MPD ctr 2-1 = parental HEK293 nonspecific activity of TRPC6 inhibitors, second screen; 920 compounds, 31% hits; signal change vs control, % at 10 µM; shares compounds with TRPC6 inhibitor; parental HEK293 membrane potential dye fluorescence; maximal acetylcholine challenge after compound addition; AID 2779;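 active means membrane potential signal moving either way by over 3 SD of the maximum-effect control, in both duplicate plates, meaning non-specific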
# HEK293 MPD ctr-1 = parental HEK293 nonspecific activity of TRPC6 inhibitors; shares compounds with TRPC6 inhibitor; parental HEK293 membrane potential dye fluorescence; membrane potential signal change, % at 10 µM; 920 compounds, 60% hits; AID 2780;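 active means membrane potential signal shifting up or down by more than 3 SD of buffer-only wells, on both duplicate plates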
# HEK293 MPD ctr-2 = parental HEK293 nonspecific activity of TRPC6 modulators; membrane potential signal change, % at 10 µM; 2,400 compounds, 51% hits; shares compounds with TRPC6 inhibitor; membrane potential dye fluorescence;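 active means membrane potential signal moves up or down beyond 5 SD from buffer-only wells, on both duplicate plates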
# HEK293 MPD ctr 2-2 = second check of TRPC6 modulator effects in parental HEK293 cells. shares compounds with TRPC6 inhibitor. 2,400 compounds, 14% hits. membrane potential dye fluorescence; after compound, maximal acetylcholine stimulation. inhibition, % at 10 µM;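 active means membrane potential signal drops by more than 5 SD from the mean control signal, in both duplicate plates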
# TRPC4/MOR mod = tests whether TRPC6 modulators also affect mouse TRPC4; shares compounds with TRPC6 inhibitor; AID 488927; 2,400 compounds, 69% hits; percent change from control (negative = decrease, positive = increase), % at 10 µM; HEK293 TRPC4/mu-opioid, membrane potential fluorescence;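 active means membrane potential signal moved up or down beyond 5 SD of buffer control wells, in both duplicate plates, actives on both sides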
# TRPC4 ctr inh 2 = second check of whether TRPC6 modulators also affect mouse TRPC4 | shares compounds with TRPC6 inhibitor | HEK293 TRPC4/mu-opioid, membrane potential dye fluorescence; stimulated with maximal-effect DAMGO | inhibition, % at 10 µM | 2,400 compounds, 55% hits | AID 488928;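 active means drop in membrane potential signal beyond 5 SD of the control wells in both duplicate plates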;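 further: TRPC4 counter screen for TRPC6 hits run under conditions tuned for TRPC6 not TRPC4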
# TRPC6 block conf = mouse TRPC6 inhibitor confirmation; shares compounds with TRPC6 inhibitor; HEK293-TRPC6, membrane potential dye, ACh-evoked depolarization; inhibition, % at 10 µM; 3,300 compounds, 43% hits;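 active means fluorescence ratio falls more than 5 SD below the full-stimulation control mean, in both duplicate runs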;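 further: integrated fluorescence ratio of peak minus minimum over baseline after agonist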
# TRPC6 act conf = confirmation of mouse TRPC6 activators. activation, % at 10 µM. AID 488961. HEK293-TRPC6 membrane potential dye fluorescence, FDSS. 2,800 compounds, 11% hits. shares compounds with TRPC6 inhibitor;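 active means ratio signal rise beyond 5 SD above unstimulated control wells' mean, seen in both duplicate runs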
# Hits are given with their value; n = inactive; x = not tested or not shown.
SMILES,TRPC6 activator,TRPC4 act,TRPC6 inhibitor,TRPC4 block,TRPC4 PAM,HEK293 MPD ctr-2,HEK293 MPD ctr 2-2,TRPC4/MOR mod,TRPC4 ctr inh 2,TRPC6 block conf,TRPC6 act conf,others
CCCNC(=O)N1[C@H]2CC[C@@H]1C(C(=O)OC)=C(c1cccc(OC)c1OC)C2,n,n,n,n,n,x,x,x,x,x,x,
CC(CN(C)C1CCN(C)CC1)c1ccccc1 (configuration not stated),n,n,n,n,n,x,x,x,x,x,x,
CN1C(=O)/C(=C/c2ccc(N3CCCCCC3)o2)C(=O)NC1=S,18.8,n,n,n,n,471.5%,n,50.5%,n,n,93.0%,
COc1cc(NC(=O)CN2C3CCC2CC(O)(c2cccnc2)C3)cc(OC)c1 (configuration not stated),n,n,n,n,n,x,x,x,x,x,x,
CCCCn1c(O)c(C(=O)/C=C/c2c[nH]c3ccccc23)c(=O)[nH]c1=O,247,n,n,n,n,941%,n,586%,n,n,212%,
Nc1c2c(nc3sc4c(c13)CCCC4)CCCC2,n,n,-5.9,n,n,n,n,-8.0%,61.5%,n,n,
CN1CCN(c2ccc([N+](=O)[O-])c(Sc3nncn3C)c2)CC1,n,n,n,n,n,x,x,x,x,x,x,
CCCCCSc1cc(OC)c(CCN)cc1OC,n,n,-6.52,n,n,n,n,n,59.0%,40.0%,n,
CCCNC(=O)N1[C@H]2CC[C@@H]1C(C(=O)OC)=C(c1ccccc1)C2,n,n,n,n,n,x,x,x,x,x,x,
O=C(COc1ccc(Cl)cc1)N(c1ccccc1Cl)C1CN2CCC1CC2 (configuration not stated),n,n,-5.3,n,n,132%,n,26%,52%,n,x,
CN1C2CCC1CC(OC(c1ccccc1)c1ccccc1N)C2 (configuration not stated),n,n,-5.56,n,n,110.5%,92.5%,21.0%,40.5%,87.5%,x,
CCNc1cc(N2CCN(C)CC2)ccc1[N+](=O)[O-],n,n,n,n,n,x,x,x,x,x,x,
CN(C)c1ccc(/C=C/[N+](=O)[O-])cc1,19,n,n,n,n,x,x,x,x,x,x,
O=[N+]([O-])c1cc(F)c(N2CCCC2)cc1N1CCNCC1,n,n,-6.9,n,n,x,x,x,x,n,n,TRPC4 spec 2=48.5%;TRPC4 spec=-28.9%;HEK293 MPD ctr 2-1=n;HEK293 MPD ctr-1=-399.0%

# Bioassay records: PubChem, Johns Hopkins Ion Channel Center
